Measurements taken from ChEMBL document CHEMBL1914423, “New imidazo[2,1-b]thiazole derivatives: synthesis, in vitro anticancer evaluation, and in silico studies” (Eur J Med Chem, 2011).
pIC50: −log10 of the molar value.

System: IGROV-1
Test: Anticancer activity against human IGROV1 cells assessed as cell growth at 10^-5 M after 48 hrs by SRB assay
Format: functional
Settings: IGROV-1, 48 h, read-out: Activity
In short: (§1)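 NCI-60 single-dose screen at one concentration. Cells grown in RPMI 1640 with 5% FBS and 2 mM L-glutamine, plated at 5000–40,000 cells/well, and pre-incubated 24 h at 37 °C in 5% CO2 before DMSO-dissolved drug was added. Cells fixed with TCA, SRB-stained, absorbance read at 515 nm. Percent growth calculated against time-zero and untreated control plates.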

SMILES | growth at 10 µM
O=C(NCCNc1nccc(-c2c(-c3cccc(O)c3)nc3sccn23)n1)Nc1ccccc1 | 99.9%
COc1cccc(-c2nc3sccn3c2-c2ccnc(NCCNC(=O)c3ccc(N4CCOCC4)c(C(F)(F)F)c3)n2)c1 | 68.6%

System: COLO 205
Test: Anticancer activity against human COLO205 cells assessed as cell growth at 10^-5 M after 48 hrs by SRB assay
Format: functional
Settings: COLO 205, 48 h, read-out: Activity
In short: as §1

SMILES | growth at 10 µM
O=C(NCCNc1nccc(-c2c(-c3cccc(O)c3)nc3sccn23)n1)Nc1ccccc1 | 69.3%
COc1cccc(-c2nc3sccn3c2-c2ccnc(NCCNC(=O)c3ccc(N4CCOCC4)c(C(F)(F)F)c3)n2)c1 | 69%

System: MDA-MB-468
Test: Anticancer activity against human MDA-MB-468 cells assessed as cell growth at 10^-5 M after 48 hrs by SRB assay
Format: functional
Settings: MDA-MB-468, 48 h, read-out: Activity

SMILES | growth at 10 µM
O=C(NCCNc1nccc(-c2c(-c3cccc(O)c3)nc3sccn23)n1)Nc1ccccc1 | 51.1%
COc1cccc(-c2nc3sccn3c2-c2ccnc(NCCNC(=O)c3ccc(N4CCOCC4)c(C(F)(F)F)c3)n2)c1 | 90.5%

System: M14
Test: Anticancer activity against human M14 cells assessed as cell growth at 10^-5 M after 48 hrs by SRB assay
Format: functional
Settings: M14, 48 h, read-out: Activity
In short: as §1

SMILES | growth at 10 µM
O=C(NCCNc1nccc(-c2c(-c3cccc(O)c3)nc3sccn23)n1)Nc1ccccc1 | 24%
COc1cccc(-c2nc3sccn3c2-c2ccnc(NCCNC(=O)c3ccc(N4CCOCC4)c(C(F)(F)F)c3)n2)c1 | 62.1%

System: UACC-62
Test: Anticancer activity against human UACC62 cells assessed as cell growth at 10^-5 M after 48 hrs by SRB assay
Format: functional
Settings: UACC-62, 48 h, read-out: Activity
In short: (§2)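 NCI-60 single-dose screen: cells in RPMI 1640 with 5% FBS and 2 mM L-glutamine, plated at 5000–40,000 cells/well by doubling time, and preincubated 24 h at 37 °C. Compound given at one concentration from DMSO stock. Cells TCA-fixed and SRB-stained, absorbance at 515 nm. Percent growth relative to time-zero and untreated controls; inhibition % = 100 − growth %.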

SMILES | growth at 10 µM
O=C(NCCNc1nccc(-c2c(-c3cccc(O)c3)nc3sccn23)n1)Nc1ccccc1 | 24.6%
COc1cccc(-c2nc3sccn3c2-c2ccnc(NCCNC(=O)c3ccc(N4CCOCC4)c(C(F)(F)F)c3)n2)c1 | 41.3%

System: NCI/ADR-RES
Test: Anticancer activity against human NCI/ADR-RES cells assessed as cell growth at 10^-5 M after 48 hrs by SRB assay
Format: functional
Settings: read-out: Activity

SMILES | growth at 10 µM
O=C(NCCNc1nccc(-c2c(-c3cccc(O)c3)nc3sccn23)n1)Nc1ccccc1 | 101%
COc1cccc(-c2nc3sccn3c2-c2ccnc(NCCNC(=O)c3ccc(N4CCOCC4)c(C(F)(F)F)c3)n2)c1 | 69.6%

System: MDA-MB-435
Test: Anticancer activity against human MDA-MB-435 cells assessed as cell growth at 10^-5 M after 48 hrs by SRB assay
Format: functional
Settings: MDA-MB-435, 48 h, read-out: Activity

SMILES | growth at 10 µM
O=C(NCCNc1nccc(-c2c(-c3cccc(O)c3)nc3sccn23)n1)Nc1ccccc1 | 31.1%
COc1cccc(-c2nc3sccn3c2-c2ccnc(NCCNC(=O)c3ccc(N4CCOCC4)c(C(F)(F)F)c3)n2)c1 | 60.8%

System: MOLT-4
Test: Anticancer activity against human MOLT4 cells assessed as cell growth at 10^-5 M after 48 hrs by SRB assay
Format: functional
Settings: MOLT-4, 48 h, read-out: Activity

SMILES | growth at 10 µM
O=C(NCCNc1nccc(-c2c(-c3cccc(O)c3)nc3sccn23)n1)Nc1ccccc1 | 65.5%
COc1cccc(-c2nc3sccn3c2-c2ccnc(NCCNC(=O)c3ccc(N4CCOCC4)c(C(F)(F)F)c3)n2)c1 | 50.8%

System: SNB-19
Test: Anticancer activity against human SNB19 cells assessed as cell growth at 10^-5 M after 48 hrs by SRB assay
Format: functional
Settings: SNB-19, 48 h, read-out: Activity

SMILES | growth at 10 µM
O=C(NCCNc1nccc(-c2c(-c3cccc(O)c3)nc3sccn23)n1)Nc1ccccc1 | 108%
COc1cccc(-c2nc3sccn3c2-c2ccnc(NCCNC(=O)c3ccc(N4CCOCC4)c(C(F)(F)F)c3)n2)c1 | 105%

System: A549
Test: Anticancer activity against human A549 cells assessed as cell growth at 10^-5 M after 48 hrs by SRB assay
Format: functional
Settings: A549, 48 h, read-out: Activity
In short: as §1

SMILES | growth at 10 µM
O=C(NCCNc1nccc(-c2c(-c3cccc(O)c3)nc3sccn23)n1)Nc1ccccc1 | 90.7%
COc1cccc(-c2nc3sccn3c2-c2ccnc(NCCNC(=O)c3ccc(N4CCOCC4)c(C(F)(F)F)c3)n2)c1 | 76.2%

System: OVCAR-4
Test: Anticancer activity against human OVCAR4 cells assessed as cell growth at 10^-5 M after 48 hrs by SRB assay
Format: functional
Settings: OVCAR-4, 48 h, read-out: Activity

SMILES | growth at 10 µM
O=C(NCCNc1nccc(-c2c(-c3cccc(O)c3)nc3sccn23)n1)Nc1ccccc1 | 123%
COc1cccc(-c2nc3sccn3c2-c2ccnc(NCCNC(=O)c3ccc(N4CCOCC4)c(C(F)(F)F)c3)n2)c1 | 102%

System: PC-3
Test: Anticancer activity against human PC3 cells assessed as cell growth at 10^-5 M after 48 hrs by SRB assay
Format: functional
Settings: PC-3, 48 h, read-out: Activity

SMILES | growth at 10 µM
O=C(NCCNc1nccc(-c2c(-c3cccc(O)c3)nc3sccn23)n1)Nc1ccccc1 | 86.6%
COc1cccc(-c2nc3sccn3c2-c2ccnc(NCCNC(=O)c3ccc(N4CCOCC4)c(C(F)(F)F)c3)n2)c1 | 60.8%

System: not listed separately
Test: Antiproliferative activity against human A375P cells after 48 hrs by MTT assay
Format: functional, cell-based
Settings: not given
In short: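 A375P cells in DMEM with 10% FBS at 37 °C, 5% CO2. Seeded at 5×10³ cells/well, held 24 h, then treated with 12-point 3-fold serial dilutions for 48 h. Viability by MTT reduction. IC50 values are means of triplicate experiments.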

SMILES | pIC50
O=C(NCCNc1nccc(-c2c(-c3cccc(O)c3)nc3sccn23)n1)Nc1ccccc1 | < 5.00
COc1cccc(-c2nc3sccn3c2-c2ccnc(NCCNC(=O)c3ccc(N4CCOCC4)c(C(F)(F)F)c3)n2)c1 | < 5.00

System: SN12C
Test: Anticancer activity against human SN12C cells assessed as cell growth at 10^-5 M after 48 hrs by SRB assay
Format: functional
Settings: read-out: Activity

SMILES | growth at 10 µM
O=C(NCCNc1nccc(-c2c(-c3cccc(O)c3)nc3sccn23)n1)Nc1ccccc1 | 64.3%
COc1cccc(-c2nc3sccn3c2-c2ccnc(NCCNC(=O)c3ccc(N4CCOCC4)c(C(F)(F)F)c3)n2)c1 | 91.7%

System: HCC 2998
Test: Anticancer activity against human HCC2998 cells assessed as cell growth at 10^-5 M after 48 hrs by SRB assay
Format: functional
Settings: HCC 2998, 48 h, read-out: Activity
In short: as §1

SMILES | growth at 10 µM
O=C(NCCNc1nccc(-c2c(-c3cccc(O)c3)nc3sccn23)n1)Nc1ccccc1 | 94.7%
COc1cccc(-c2nc3sccn3c2-c2ccnc(NCCNC(=O)c3ccc(N4CCOCC4)c(C(F)(F)F)c3)n2)c1 | 93.3%

System: SW-620
Test: Anticancer activity against human SW620 cells assessed as cell growth at 10^-5 M after 48 hrs by SRB assay
Format: functional
Settings: SW-620, 48 h, read-out: Activity
In short: as §2

SMILES | growth at 10 µM
O=C(NCCNc1nccc(-c2c(-c3cccc(O)c3)nc3sccn23)n1)Nc1ccccc1 | 63.3%
COc1cccc(-c2nc3sccn3c2-c2ccnc(NCCNC(=O)c3ccc(N4CCOCC4)c(C(F)(F)F)c3)n2)c1 | 108%

System: SF-295
Test: Anticancer activity against human SF295 cells assessed as cell growth at 10^-5 M after 48 hrs by SRB assay
Format: functional
Settings: SF-295, 48 h, read-out: Activity

SMILES | growth at 10 µM
O=C(NCCNc1nccc(-c2c(-c3cccc(O)c3)nc3sccn23)n1)Nc1ccccc1 | 99.5%
COc1cccc(-c2nc3sccn3c2-c2ccnc(NCCNC(=O)c3ccc(N4CCOCC4)c(C(F)(F)F)c3)n2)c1 | 69.2%

System: K562
Test: Anticancer activity against human K562 cells assessed as cell growth at 10^-5 M after 48 hrs by SRB assay
Format: functional
Settings: K562, 48 h, read-out: Activity
In short: as §1

SMILES | growth at 10 µM
O=C(NCCNc1nccc(-c2c(-c3cccc(O)c3)nc3sccn23)n1)Nc1ccccc1 | 70.6%
COc1cccc(-c2nc3sccn3c2-c2ccnc(NCCNC(=O)c3ccc(N4CCOCC4)c(C(F)(F)F)c3)n2)c1 | 32.6%

System: SK-MEL-28
Test: Anticancer activity against human SK-MEL-28 cells assessed as cell growth at 10^-5 M after 48 hrs by SRB assay
Format: functional
Settings: SK-MEL-28, 48 h, read-out: Activity

SMILES | growth at 10 µM
O=C(NCCNc1nccc(-c2c(-c3cccc(O)c3)nc3sccn23)n1)Nc1ccccc1 | 57.4%
COc1cccc(-c2nc3sccn3c2-c2ccnc(NCCNC(=O)c3ccc(N4CCOCC4)c(C(F)(F)F)c3)n2)c1 | 89.5%

System: NCI-H460
Test: Anticancer activity against human NCI-H460 cells assessed as cell growth at 10^-5 M after 48 hrs by SRB assay
Format: functional
Settings: NCI-H460, 48 h, read-out: Activity

SMILES | growth at 10 µM
O=C(NCCNc1nccc(-c2c(-c3cccc(O)c3)nc3sccn23)n1)Nc1ccccc1 | 102%
COc1cccc(-c2nc3sccn3c2-c2ccnc(NCCNC(=O)c3ccc(N4CCOCC4)c(C(F)(F)F)c3)n2)c1 | 77.7%

System: CAKI-1
Test: Anticancer activity against human Caki1 cells assessed as cell growth at 10^-5 M after 48 hrs by SRB assay
Format: functional
Settings: CAKI-1, 48 h, read-out: Activity
In short: as §1

SMILES | growth at 10 µM
O=C(NCCNc1nccc(-c2c(-c3cccc(O)c3)nc3sccn23)n1)Nc1ccccc1 | 111%
COc1cccc(-c2nc3sccn3c2-c2ccnc(NCCNC(=O)c3ccc(N4CCOCC4)c(C(F)(F)F)c3)n2)c1 | 68.8%

System: UACC-257
Test: Anticancer activity against human UACC257 cells assessed as cell growth at 10^-5 M after 48 hrs by SRB assay
Format: functional
Settings: UACC-257, 48 h, read-out: Activity
In short: as §2

SMILES | growth at 10 µM
O=C(NCCNc1nccc(-c2c(-c3cccc(O)c3)nc3sccn23)n1)Nc1ccccc1 | 46.2%
COc1cccc(-c2nc3sccn3c2-c2ccnc(NCCNC(=O)c3ccc(N4CCOCC4)c(C(F)(F)F)c3)n2)c1 | 87.7%

System: HL-60(TB)
Test: Anticancer activity against human HL-60(TB) cells assessed as cell growth at 10^-5 M after 48 hrs by SRB assay
Format: functional
Settings: HL-60, 48 h, read-out: Activity
In short: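 NCI-60 single-dose screen. Cells in RPMI 1640 with 5% FBS and 2 mM L-glutamine were plated at 5000–40,000 cells/well and preincubated 24 h at 37 °C before one compound concentration. Time-zero plates were TCA-fixed at drug addition. For suspension cells, settled cells were fixed with cold TCA, then SRB-stained and read at 515 nm. Percent growth was calculated from time-zero, control and treated absorbances.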

SMILES | growth at 10 µM
O=C(NCCNc1nccc(-c2c(-c3cccc(O)c3)nc3sccn23)n1)Nc1ccccc1 | 95.1%
COc1cccc(-c2nc3sccn3c2-c2ccnc(NCCNC(=O)c3ccc(N4CCOCC4)c(C(F)(F)F)c3)n2)c1 | 85.2%

System: SK-MEL-5
Test: Anticancer activity against human SK-MEL-5 cells assessed as cell growth at 10^-5 M after 48 hrs by SRB assay
Format: functional
Settings: SK-MEL-5, 48 h, read-out: Activity

SMILES | growth at 10 µM
O=C(NCCNc1nccc(-c2c(-c3cccc(O)c3)nc3sccn23)n1)Nc1ccccc1 | 69.3%
COc1cccc(-c2nc3sccn3c2-c2ccnc(NCCNC(=O)c3ccc(N4CCOCC4)c(C(F)(F)F)c3)n2)c1 | 57.2%

System: RXF 393
Test: Anticancer activity against human RXF393 cells assessed as cell growth at 10^-5 M after 48 hrs by SRB assay
Format: functional
Settings: RXF 393, 48 h, read-out: Activity

SMILES | growth at 10 µM
O=C(NCCNc1nccc(-c2c(-c3cccc(O)c3)nc3sccn23)n1)Nc1ccccc1 | 86.3%
COc1cccc(-c2nc3sccn3c2-c2ccnc(NCCNC(=O)c3ccc(N4CCOCC4)c(C(F)(F)F)c3)n2)c1 | 78.5%

System: SR
Test: Anticancer activity against human SR cells assessed as cell growth at 10^-5 M after 48 hrs by SRB assay
Format: functional
Settings: read-out: Activity
In short: as §2

SMILES | growth at 10 µM
O=C(NCCNc1nccc(-c2c(-c3cccc(O)c3)nc3sccn23)n1)Nc1ccccc1 | 90.1%
COc1cccc(-c2nc3sccn3c2-c2ccnc(NCCNC(=O)c3ccc(N4CCOCC4)c(C(F)(F)F)c3)n2)c1 | 76.7%
